Key:
[1] = tested on: patients with recurrent high-grade gliomas; conditions: IV; cited from earlier work
[2] = tested on: patients with recurrent high-grade glioma; experiment: Dose-limiting toxicities and adverse events of oral terameprocol, GATOR trial; type: in vivo, human
Summary of the method: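 Patients ≥18 y with recurrent supratentorial grade III–IV glioma took oral capsules once daily, days 1–5 every 28 days, fasted; an amended cohort took 6,000 mg/day with a meal within 30 min. 3+3 escalation over 1,200–6,000 mg/day. DLT window was the first 4 weeks: ANC <500/μL, platelets <25,000/μL, febrile neutropenia, hematologic toxicity preventing >80% of dose, grade 3–4 seizure/intracranial hemorrhage, grade 3 QTcF. AEs CTCAE-graded.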

[3] = DLT, 2,400 mg/day EXP (expanded dose cohort), N=4
[4] = DLT, 6,000 mg/day with meal, N=4
[5] = related to terameprocol, all cycles, N = 19

## COc1ccc(C[C@@H](C)[C@@H](C)Cc2ccc(OC)c(OC)c2)cc1OC [terameprocol, meso-tetra-O-methyl nordihydroguaiaretic acid]
[1]
  myelosuppression: nor did terameprocol cause significant myelosuppression
[2]; 1,200 mg/day, N=3
  % of patients with DLT per dose level: 0%
[2]; 2,400 mg/day EXP (expanded dose cohort), N=4
  % of patients with DLT per dose level: 0%
[2]; 2,400 mg/day, N=3
  % of patients with DLT per dose level: 33%
[2]; 3,600 mg/day, N=3
  % of patients with DLT per dose level: 0%
[2]; 6,000 mg/day with meal, N=4
  % of patients with DLT per dose level: 0%
[2]; 6,000 mg/day, N=3
  % of patients with DLT per dose level: 0%
[2]; 1,200-6,000 mg/day, days 1–5 every 28 days
  tolerability of oral terameprocol: without major toxicities and generally well tolerated and safe and well tolerated
[2]; DL2fasted 2,400 mg/day cohort
  patients who experienced DLT: 1/3
[2]; DL3fasted 3,600 mg/day, three patients
  DLT: no DLTs
[2]; DL4fasted 6,000 mg/day, three patients
  DLT: no DLTs
[2]; DL4fed 6,000 mg/day with food
  DLT: No DLTs
[2]; DLT, 1,200 mg/day, N=3
  <80% of expected terameprocol dose due to hematologic toxicity: 0
  Febrile neutropenia: 0
  Grade 3–4 non-hematologic toxicity: 0
  Grade 3–4 seizure or intracranial hemorrhage: 0
  Platelets <25,000/mm^3: 0
[2]; [3]
  <80% of expected terameprocol dose due to hematologic toxicity: 0
  Febrile neutropenia: 0
  Grade 3–4 non-hematologic toxicity: 0
  Grade 3–4 seizure or intracranial hemorrhage: 0
  Platelets <25,000/mm^3: 0
[2]; DLT, 2,400 mg/day, N=3
  <80% of expected terameprocol dose due to hematologic toxicity: 0
  Febrile neutropenia: 0
  Grade 3–4 non-hematologic toxicity: 1
  Grade 3–4 seizure or intracranial hemorrhage: 0
  Platelets <25,000/mm^3: 0
[2]; DLT, 3,600 mg/day, N=3
  <80% of expected terameprocol dose due to hematologic toxicity: 0
  Febrile neutropenia: 0
  Grade 3–4 non-hematologic toxicity: 0
  Grade 3–4 seizure or intracranial hemorrhage: 0
  Platelets <25,000/mm^3: 0
[2]; [4]
  <80% of expected terameprocol dose due to hematologic toxicity: 0
  Febrile neutropenia: 0
  Grade 3–4 non-hematologic toxicity: 0
  Grade 3–4 seizure or intracranial hemorrhage: 0
  Platelets <25,000/mm^3: 0
[2]; DLT, 6,000 mg/day, N=3
  <80% of expected terameprocol dose due to hematologic toxicity: 0
  Febrile neutropenia: 0
  Grade 3–4 non-hematologic toxicity: 0
  Grade 3–4 seizure or intracranial hemorrhage: 0
  Platelets <25,000/mm^3: 0
[2]; all dose levels
  patients off treatment due to toxicity: No patients
[2]; dose expansion at DL2fasted 2,400 mg/day, three additional patients
  DLT: no additional DLTs
[2]; [5]
  Alanine aminotransferase increased, Grade 1: 2 (10.5%) No. of patients (%)
  Alanine aminotransferase increased, Total: 2 (10.5%) No. of patients (%)
  Anemia, Grade 1: 4 (21.1%) No. of patients (%)
  Anemia, Total: 4 (21.1%) No. of patients (%)
  Anorexia, Grade 1: 2 (10.5%) No. of patients (%)
  Anorexia, Grade 2: 1 (5.3%) No. of patients (%)
  Anorexia, Total: 3 (15.8%) No. of patients (%)
  Arthralgia, Grade 1: 1 (5.3%) No. of patients (%)
  Arthralgia, Total: 1 (5.3%) No. of patients (%)
  Aspartate aminotransferase increased, Grade 1: 1 (5.3%) No. of patients (%)
  Aspartate aminotransferase increased, Total: 1 (5.3%) No. of patients (%)
  Blood bilirubin increased, Grade 1: 1 (5.3%) No. of patients (%)
  Blood bilirubin increased, Total: 1 (5.3%) No. of patients (%)
  Constipation, Grade 1: 1 (5.3%) No. of patients (%)
  Constipation, Total: 1 (5.3%) No. of patients (%)
  Diarrhea, Grade 1: 2 (10.5%) No. of patients (%)
  Diarrhea, Total: 2 (10.5%) No. of patients (%)
  Electrocardiogram QT corrected interval prolonged, Grade 3: 1 (5.3%) No. of patients (%)
  Electrocardiogram QT corrected interval prolonged, Total: 1 (5.3%) No. of patients (%)
  Fatigue, Grade 1: 2 (10.5%) No. of patients (%)
  Fatigue, Grade 2: 2 (10.5%) No. of patients (%)
  Fatigue, Total: 4 (21.1%) No. of patients (%)
  Fever, Grade 1: 1 (5.3%) No. of patients (%)
  Fever, Total: 1 (5.3%) No. of patients (%)
  Gastrointestinal pain, Grade 1: 1 (5.3%) No. of patients (%)
  Gastrointestinal pain, Total: 1 (5.3%) No. of patients (%)
  Hyperglycemia, Grade 1: 1(5.3%) No. of patients (%)
  Hyperglycemia, Total: 1 (5.3%) No. of patients (%)
  Hyperkalemia, Grade 2: 1 (5.3%) No. of patients (%)
  Hyperkalemia, Total: 1 (5.3%) No. of patients (%)
  Hypernatremia, Grade 1: 1 (5.3%) No. of patients (%)
  Hypernatremia, Total: 1 (5.3%) No. of patients (%)
  Hypertension, Grade 1: 1 (5.3%) No. of patients (%)
  Hypertension, Total: 1 (5.3%) No. of patients (%)
  Hypocalcemia, Grade 1: 1 (5.3%) No. of patients (%)
  Hypocalcemia, Total: 1 (5.3%) No. of patients (%)
  Hypokalemia, Grade 1: 1 (5.3%) No. of patients (%)
  Hypomagnesemia, Grade 1: 3 (15.8%) No. of patients (%)
  Hypomagnesemia, Grade 2: 1 (5.3%) No. of patients (%)
  Hypomagnesemia, Total: 4 (21.1%) No. of patients (%)
  Hyponatremia, Grade 1: 3 (15.8%) No. of patients (%)
  Hyponatremia, Total: 3 (15.8%) No. of patients (%)
  Hypophosphatemia, Grade 1: 1 (5.3%) No. of patients (%)
  Hypophosphatemia, Total: 1 (5.3%) No. of patients (%)
  Lymphocyte count decreased, Grade 2: 1 (5.3%) No. of patients (%)
  Lymphocyte count decreased, Grade 3: 1 (5.3%) No. of patients (%)
  Lymphocyte count decreased, Total: 2 (10.5%) No. of patients (%)
  Mouth sores, Grade 1: 1 (5.3%) No. of patients (%)
  Mouth sores, Total: 1 (5.3%) No. of patients (%)
  Muscle cramp, Grade 1: 1 (5.3%) No. of patients (%)
  Muscle cramp, Total: 1 (5.3%) No. of patients (%)
  Muscle weakness lower limb, Grade 1: 1 (5.3%) No. of patients (%)
  Muscle weakness lower limb, Total: 1 (5.3%) No. of patients (%)
  Nausea, Grade 1: 3 (15.8%) No. of patients (%)
  Nausea, Total: 3 (15.8%) No. of patients (%)
  Platelet count decreased, Grade 1: 1 (5.3%) No. of patients (%)
  Platelet count decreased, Total: 1 (5.3%) No. of patients (%)
  Rash, maculopapular, Grade 1: 1 (5.3%) No. of patients (%)
  Rash, maculopapular, Total: 1 (5.3%) No. of patients (%)
  Vomiting, Grade 1: 2 (10.5%) No. of patients (%)
  Vomiting, Total: 2 (10.5%) No. of patients (%)
  Weight loss, Grade 1: 1 (5.3%) No. of patients (%)
  Weight loss, Total: 1 (5.3%) No. of patients (%)

Reference: PMC11293336 (Cell Reports Medicine, 2024)
